Screening data as filed in PubChem BioAssay.
Sampled rows, rich in hits. Any-hit rate of the full collection: about 2%.
NR2E3 ag-1: agonists of human NR2E3 nuclear receptor; inhibition of corepressor binding, % at 3.98 µM; AID 602229; Q9Y5X4; hit rate 0.35% among 360,000; CHO-S Gal4-NCOR/VP16-NR2E3 two-hybrid, luciferase;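 active = inhibition above the mean of all tested compounds plus 3 SD, cut at about 70% in these data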;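 note: higher means lower luciferase signal from less NR2E3 corepressor binding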
Target sequence (Q9Y5X4 whole entry, looked up, the tested form may be a part): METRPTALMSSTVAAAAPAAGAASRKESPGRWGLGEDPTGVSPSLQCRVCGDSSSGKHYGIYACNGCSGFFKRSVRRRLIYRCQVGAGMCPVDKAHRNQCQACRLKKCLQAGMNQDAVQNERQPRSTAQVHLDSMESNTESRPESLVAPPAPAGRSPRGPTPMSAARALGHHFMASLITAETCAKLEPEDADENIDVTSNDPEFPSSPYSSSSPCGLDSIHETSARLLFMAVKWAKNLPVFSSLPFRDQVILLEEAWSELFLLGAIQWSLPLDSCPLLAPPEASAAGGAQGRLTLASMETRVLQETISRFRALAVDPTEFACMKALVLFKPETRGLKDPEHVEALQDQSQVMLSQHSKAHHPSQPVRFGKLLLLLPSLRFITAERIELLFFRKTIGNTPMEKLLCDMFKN
GAA850 FXN act: activators of GAA850 frataxin (FXN) promoter. HEK293 lucGAA850 FXN promoter luciferase reporter, 24 h; percent of 10 µM SAHA response. activation, % at 6 µM. hit rate 0.56% among 360,000. AID 540364;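 active = activation above the average of all compounds screened plus 3 SD, cutoff fixed separately per campaign, cut at about 7.5% in these data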
T cell HTS: T cell immune modulation candidate; hit rate 0.068% among 330,000; 2C CD8+ T cell-vesicle binding, flow cytometry; hits give low values; response (vesicle binding), % at 7 µM;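 active = response, share of CD8 T cells binding vesicles, and their 90th percentile fluorescence all below set limits, cut at about 80% in these data, passing the limit was not always enough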;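 note: values below 100% mean blocked vesicle binding to the CD8+ T cells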
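System: murine 2C transgenic CD8+ T lymphocytes; also added: QL9-loaded Drosophila micro-vesicles; times: binding 1.5 h at 37 °C; measured by: flow cytometry, PE anti-B7-1 (FL2) versus Alexa647 anti-CD8 (FL8), PFA-fixed; control set: Peptide-free naked vesicles (low) and QL9 vesicles with 0.7% DMSO vehicle (high)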
NR2E3 ag-2: NR2E3 (human) agonism; hit rate 0.12% among 320,000; Q9Y5X4; GST-NR2E3/biotin-RetCOR TR-FRET, 1536-well; AID 2300; inhibition of corepressor binding, % at 4.78 µM;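 active = percent inhibition above the cutoff of mean plus 3 SD of all tested compounds, set per screening campaign, cut at about 20% in these data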
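Material: NR2E3–RetCOR corepressor complex / Amount: 1.35 nM GST-NR2E3 / Medium: Tris pH 7.5 / Compound: single nominal compound dose of 4.8 µM / Incubation: 5 h at 4 °C / Technique: TR-FRET, Eu(K)-anti-GST donor, streptavidin-D2 acceptor, ex 340, em 617/671 nm / Read-out basis: percent loss of FRET ratio relative to control wells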
Myeloid diff 2: myeloid differentiation induction | ER-HoxA9 myeloid progenitors, lysozyme-GFP differentiation, flow cytometry | calls only at 10 µM | hit rate 1% among 360,000 | AID 624256;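 active = normalized GFP-positive differentiation at or above the plate's own cutoff, the solvent-only control mean plus 3 SD; inconclusive = no clear call, values can overlap the other calls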;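 note: cells exposed to compound for four days before flow analysis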
Myeloid diff: promotes myeloid progenitor differentiation; shares compounds with Myeloid diff 2; ER-HoxA9 myeloid progenitors, GFP/Mac1 double-positive flow; calls only; hit rate 2% among 2,300;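 active = share of green or green-and-red cells above 9 and 9% in run 1 or 4 and 3% in run 2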
GFP autofluor: flagged as fluorescent in myeloid differentiation counter-screen; shares compounds with Myeloid diff 2; ER-HoxA9 myeloid progenitors, no estrogen, GFP autofluorescence flow cytometry; vehicle wells 0%, positive control 100%; fluorescence response, % (no concentration beside the values); hit rate 7.4% among 2,300; AID 651707;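 active = over 5% cells positive for green fluorescent reporter, or over 2% positive for both it and APC stain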
A number is an active result; i = inactive; ? = inconclusive; nt = no result given; + = active, no number.

SMILES	NR2E3 ag-1	GAA850 FXN act	T cell HTS	NR2E3 ag-2	Myeloid diff 2	Myeloid diff	GFP autofluor
COc1cc(C2=CCN(C(C)=O)CC2)ccc1OC(C)=O	i	i	i	i	i	nt	nt
Cc1[nH]c2ccccc2c1-c1nc2ccccc2[nH]1	i	i	i	i	+	i	i
CCOc1ccc(C(C)=O)cc1CC(C(N)=O)C(N)=O	i	i	i	i	+	i	i
Cc1cc(C)n2nc(-c3sccc3-n3cccc3)cc2n1	i	i	i	i	i	nt	nt
COc1cc2cc(C(=O)N(C)Cc3ccccc3)[nH]c2cc1OC	i	i	i	nt	i	nt	nt
O=C1Nc2ccccc2OCc2c1cccc2[N+](=O)[O-]	i	i	i	i	i	nt	nt
Cc1ccccc1N1C(=O)CSC1=C(C#N)C#N	i	i	i	i	i	nt	nt
CCOc1ccc(N(CC(=O)Nc2cc(Cl)ccc2C)S(C)(=O)=O)cc1	i	i	i	i	+	i	i
COCCN(C(=O)CSc1n[nH]c(-c2ccc(OC)cc2)n1)c1c(N)n(Cc2ccccc2)c(=O)[nH]c1=O	i	i	i	i	+	i	i
CN1/C(=C\C(=O)c2cccc(S(=O)(=O)N3CCCCC3)c2)C(C)(C)c2ccccc21	i	i	i	i	i	nt	nt
CC(C)(C)NCC(O)Cn1cc(C=O)c2ccccc21 (configuration not stated)	i	i	i	i	i	i	i
O=C(C1=C(O)C(=O)N(CC2CCCO2)C1c1ccccc1Cl)c1ccco1 (configuration not stated)	i	i	i	i	i	nt	nt
Fc1ccc(-n2cc(-c3ccccc3)[n+]3c2SCC3)cc1	i	i	i	i	i	nt	nt
COc1nc(OC)nc(N2CCCCCC2)n1	i	i	i	i	i	i	i
CCOc1ccc(N(CC(=O)Nc2ccccc2Cl)S(C)(=O)=O)cc1	i	i	i	i	i	nt	nt
CCC(COC)NCc1cn(-c2ccc(OC)cc2)nc1-c1cccc(F)c1 (configuration not stated)	i	i	i	i	+	i	i
CCOc1ccc(NC(=O)/C=C/c2ccc(OC)cc2)c([N+](=O)[O-])c1	i	i	i	i	i	i	i
COc1ccc(NC(=S)NC(NC(=O)C(C)C)C(Cl)(Cl)Cl)c([N+](=O)[O-])c1 (configuration not stated)	i	i	i	i	+	i	i
CC(C)(C)Cc1c(-c2cccc(Br)c2)nc2ccc(Br)cn12	i	nt	nt	nt	i	nt	nt
CC(C)c1ccc(NC(=O)/C(C#N)=C/c2ccncc2)cc1	i	i	i	i	i	nt	nt
COc1cccc(C(=O)Nc2ncc3c(n2)CC(c2ccc(OC)cc2OC)CC3=O)c1 (configuration not stated)	i	i	i	i	i	i	i
C[C@]12C=CC(=O)C=C1CC[C@H]1[C@@H]3C[C@@H](O)[C@](O)(C(=O)CO)[C@@]3(C)C[C@H](O)[C@@]12F	i	i	i	i	i	i	i
CCOc1ccc(-n2c(C)c3c(C)nnc(C)c3c2C)cc1	i	i	nt	nt	i	i	42
CCOc1cc(C(=O)OC(C(=O)NC(=O)NC)c2ccccc2)ccc1OCC(=O)N1CCOCC1 (configuration not stated)	i	i	i	nt	i	nt	nt
CC(C)c1csc(CN2CCC(C(=O)Nc3cccc(-c4ccco4)c3)CC2)n1	i	i	nt	nt	i	nt	nt
SMILES	NR2E3 ag-1	GAA850 FXN act	T cell HTS	NR2E3 ag-2	Myeloid diff 2	Myeloid diff	GFP autofluor
Cc1nn(Cc2cccc(C(=O)O)c2)c(C)c1[N+](=O)[O-]	i	i	i	i	i	nt	nt
CCOC(=O)N1CCN(C(=O)c2c(Cl)cnn2C)CC1	i	i	i	nt	i	nt	nt
COC(=O)c1ccc(COC(=O)CNC(=O)c2ccc(C)s2)cc1	i	i	i	i	i	nt	nt
CC(C)N(C(=O)CN(C#N)c1nc(N(C)C)nc(N(C)C)n1)c1ccccc1	i	i	i	i	i	i	i
Cc1ccc(C)c(OCc2cc(C(=O)N3CC[C@@H]4CCCC[C@H]4C3)no2)c1	i	i	i	i	i	nt	nt
COc1ccc(-c2cnc3c(NC=O)cc(-c4ccc(S(C)(=O)=O)cc4)cn23)cc1OC	i	i	nt	nt	nt	nt	nt
CCN(CC)c1ccc2cc(-c3nc4ccccc4n3C)c(=O)oc2c1	i	i	i	i	?	nt	nt
COc1ccc(-n2cc(CNC(C)c3ccncn3)c(-c3cccc(F)c3)n2)cc1 (configuration not stated)	i	i	i	i	i	nt	nt
Cc1nc2cc(Oc3nc(NCCN(C)C)nc4ccsc34)ccc2s1	i	i	nt	nt	+	i	i
Fc1ccc2nc(C3CCCCN3Cc3nc(CC4CC4)no3)[nH]c2c1 (configuration not stated)	i	i	i	i	i	i	i
COc1ccccc1N(O)C1CC(=O)N(c2ccc(F)cc2)C1=O (configuration not stated)	i	i	i	i	i	i	i
Cc1ccc(-n2nnnc2Sc2nc([N+](=O)[O-])nn2C)cc1	i	i	i	i	+	i	i
CN1C[C@H]2CON(C)[C@H]2C[C@H]1c1cccc(-c2ccccc2)c1	i	i	nt	nt	i	nt	nt
CCOC(=O)c1sc(-c2ccc(Cl)cc2Cl)nc1O	i	i	i	i	i	nt	nt
C=CC[n+]1cccc(-c2cc3ccc(C)cc3[nH]2)c1	i	i	i	nt	i	i	i
O=C1N=C(N2CCN(Cc3ccccc3)CC2)S/C1=C/c1cccs1	i	i	i	i	+	i	i
Cc1cc(C)c(S(=O)(=O)NNC(=O)C2CCN(Cc3ccccc3)CC2)c(C)c1	i	i	i	i	i	i	87
O=C(CC12CC3CC(CC(C3)C1)C2)NC(=S)N1CCCCC1	i	i	i	i	i	nt	nt
O=C(CN1CCCc2ccccc21)NC(=O)NCc1ccccc1	i	i	i	i	i	nt	nt
O=CNc1cc(-c2ccccc2Oc2ccccc2)cn2c(-c3ccc(F)cc3)cnc12	i	i	nt	nt	i	nt	nt
COc1cc2c(cc1OC)CN(CC(=O)NC(=O)NCc1ccccc1)CC2	i	i	i	i	+	i	i
COc1ccccc1CC(=O)Nc1ncc(C)s1	i	i	i	i	i	nt	nt
CC1=C(C(=O)OCc2ccc3c(c2)OCO3)C(c2ccc(F)cc2)NC(=O)N1 (configuration not stated)	i	i	i	i	+	i	i
CCOC1=CC2=C(C(=O)C(Cl)=CC2=O)[C@@H]2CN(S(=O)(=O)c3ccc(C)cc3)[C@@H](c3ccccc3)[C@H]12	i	nt	nt	nt	?	nt	nt
c1ccc(Cn2c(CSc3nnnn3-c3ccccc3)nc3ccccc32)cc1	i	i	i	i	i	i	i
